Screening results (PubChem)
The sample as a whole holds a higher share of hits than the screen did.
Insulin prom act = TRM-6 insulin promoter activation. TRM-6 cells (human fetal islet line), insulin promoter eGFP reporter, imaging; plate-scaled: unstimulated 0, stimulated control 100. activation, % at 2 µM. actives 0.81% (n = 130,000);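 active = activation at 2 µM above a set limit, confirmed on inspection of the cell images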;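 note: share of cells whose green reporter signal exceeds an intensity cutoff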
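Material: TRM-6 insulin promoter–eGFP reporter cells. Buffer or medium: Low-glucose (5.5 mM) medium with tamoxifen. Probe or stimulus: tamoxifen at 0.75 µM added at seeding for reporter induction. Times: tamoxifen pre-incubation 15 h overnight, then compound exposure 48 h at 37 °C. Detection: high-content imaging of fixed cells with Hoechst nuclear stain.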
Starred values were filed as active, the others as inactive; [ ] = remark or other dose.

How did O=C(COc1ccccc1)Nc1ccc(Cl)cc1C(=O)c1ccccc1 do in these assays?
Insulin prom act: 117

What do the screens show for `COc1ccccc1Cn1c(SCC#N)nc2cc(C(=O)N3CCC4(CC3)OCCO4)ccc2c1=O`?
Insulin prom act: 0

What do the screens show for `CC12CN3CC(C)(CN(C1)C31CCOCC1)C2=O`?
Insulin prom act: -75

How did Cc1ccc(S(=O)(=O)CC(C)(O)C(=O)Nc2cccc(C(F)(F)F)c2)cc1 (stereo unspecified) do in these assays?
Insulin prom act: 212*

What do the screens show for `O=C1NC(c2cc3ccccc3nc2Cl)Nc2ccccc21` (stereo unspecified)?
Insulin prom act: 8

How did CSc1ccc(C(=O)C2CCCN(Cc3cc4ccccc4[nH]3)C2)cc1 (stereo unspecified) do in these assays?
Insulin prom act: -6

How did O=C(CN1CC(c2ccccc2)CC1=O)Nc1ccc(F)cc1 (stereo unspecified) do in these assays?
Insulin prom act: -38

Results for CCSc1cc(C2C(C#N)=C(N)Oc3n[nH]c(C)c32)c(C)o1 (stereo unspecified) ?
Insulin prom act: -6

How did ON1C2CCCCC2N(O)C1c1ccccc1F (stereo unspecified) do in these assays?
Insulin prom act: 5

Results for Cc1c(C(=O)N2CCC3(CC2)OCCO3)sc2ncnc(N3CCN(c4ccccn4)CC3)c12 ?
Insulin prom act: -3

What do the screens show for `COc1ccc(N=Cc2c(O)n(-c3ccc(C)cc3)c(=O)[nH]c2=O)cc1`?
Insulin prom act: -83

How did O=c1c2ccccc2[se]n1-c1ccccc1 do in these assays?
Insulin prom act: 0

How did O=C1NC(=O)N(c2ccc(Cl)cc2)C(=O)/C1=C\c1ccc(Sc2nc3ccccc3[nH]2)o1 do in these assays?
Insulin prom act: 7

Results for COCCNCCOc1ccc(C(C)(C)c2ccccc2)cc1 ?
Insulin prom act: 108

What do the screens show for `CN1/C(=C\C=C\C2=[N+](C)c3ccc4ccccc4c3C2(C)C)C(C)(C)c2ccccc21`?
Insulin prom act: 151*

What do the screens show for `CCCCc1nc2ccccc2c(=O)n1-c1ccc(Cl)cc1[N+](=O)[O-]`?
Insulin prom act: -7

Results for Cc1ccccc1NC1(C#N)CCCCC1 ?
Insulin prom act: -9

Results for Cc1nn(Cc2ccccc2)c(C)c1C(=O)OCC(=O)NC1CCS(=O)(=O)C1 (stereo unspecified) ?
Insulin prom act: 7

What do the screens show for `C=CC(C)C(C(=O)c1ccccc1)N(C)C` (stereo unspecified)?
Insulin prom act: 7

Results for O=C(c1cc(-c2ccccc2)on1)N1CCC2(CC1)OCCO2 ?
Insulin prom act: 0

Results for Cc1ccc2c(c1)N(CCC(=O)N1CCC3(CC1)OCCO3)C(=O)CO2 ?
Insulin prom act: 8

What do the screens show for `CCP(=S)(CC)c1ccc(N(C)C)cc1`?
Insulin prom act: 396*

Results for Cc1ccc(C2=NC(C)(C)N3C2C3c2ccc([N+](=O)[O-])cc2)cc1 (stereo unspecified) ?
Insulin prom act: 8

What do the screens show for `CCN(CC)c1ccc(N=Cc2c(O)n(-c3cc(OC)ccc3OC)c(=O)[nH]c2=O)cc1`?
Insulin prom act: 650*

How did Cc1ccc(C(=O)Nc2ccc(Cl)cc2C(=O)c2ccccc2)cc1 do in these assays?
Insulin prom act: 113

Results for Cc1ccc(-n2c(O)c(/C=N/N3CCCCC3c3cccnc3)c(=O)[nH]c2=S)cc1 (stereo unspecified) ?
Insulin prom act: 3

Results for C=CCn1c(=O)c(C=Nc2cccnc2Cl)c(O)n(CCCC)c1=O ?
Insulin prom act: 7

What do the screens show for `O=C(c1ccc2c(c1)OCO2)C1CCCN(Cc2ccccn2)C1` (stereo unspecified)?
Insulin prom act: -7

What do the screens show for `Cc1ccc[n+](CC(O)Cn2c3ccccc3c3ccccc32)c1` (stereo unspecified)?
Insulin prom act: 106

Results for CN1CCN(c2ncnc3nc[nH]c23)CC1 ?
Insulin prom act: 0

Results for Cc1nn(Cc2ccc(Cl)cc2Cl)c(Cl)c1C(=O)Nc1ccc(OC(F)F)cc1 ?
Insulin prom act: 3

How did CC1CN(O)C2CCc3nonc3C12O (stereo unspecified) do in these assays?
Insulin prom act: -9

Results for CCN1/C(=C\C=C\C2=[N+](CC)c3ccccc3C2(C)C)C(C)(C)c2ccccc21 ?
Insulin prom act: 257*[toxic and fluoresces]

Results for C=Cc1ccc(Cn2c(C(=O)O)c(C=O)c3ccccc32)cc1 ?
Insulin prom act: -6

What do the screens show for `CC(=Nc1c(C)n(C)n(-c2ccccc2)c1=O)c1c(O)n(Cc2ccccc2)c(=O)[nH]c1=O`?
Insulin prom act: 0

What do the screens show for `CN1C(=O)N(C)C(=O)C2(Cc3c(ccc4ccccc34)N(C)C2)C1=O`?
Insulin prom act: 129*

What do the screens show for `COc1c(C)cc(C(=O)C2CCCN(Cc3ccccn3)C2)cc1C` (stereo unspecified)?
Insulin prom act: 319*

How did Cc1c(N=Cc2c(O)n(CCc3ccc(F)cc3)c(=O)[nH]c2=O)c(=O)n(-c2ccccc2)n1C do in these assays?
Insulin prom act: 400*

How did CCC(COC(=O)NC)NC(=O)Oc1ccccc1 (stereo unspecified) do in these assays?
Insulin prom act: 3
